From PubChem
An excerpt weighted towards active compounds, which were near 2.6% of everything screened.
NadD block = NadD (S. aureus) enzyme inhibition; AID 602399; purified NadD enzyme, colorimetric absorbance read-out; inhibition, % at 20 µM; 360,000 compounds, 0.78% hits; in the data active means inhibition above about 26%
LMPTP inh = LMPTP (human) inhibition | P24666 | recombinant LMPTP-A, OMFP fluorogenic substrate, fluorescence intensity | 360,000 compounds, 0.22% hits | inhibition, % at 20 µM;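 active means compounds that cut the enzyme signal by at least half of the control window in the single-dose screen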
Target sequence (P24666 whole entry, looked up): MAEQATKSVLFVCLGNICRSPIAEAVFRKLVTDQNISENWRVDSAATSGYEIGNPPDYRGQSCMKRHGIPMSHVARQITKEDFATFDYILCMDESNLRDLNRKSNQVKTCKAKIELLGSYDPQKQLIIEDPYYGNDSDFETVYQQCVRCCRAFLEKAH
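Assay system: LMPTP-A enzyme. Input: 0.625 nM LMPTP-A final. Probe or stimulus: 400 µM OMFP. Compound dosing: single 20 µM dose. Schedule: 50 min dark incubation at room temperature. Detection: fluorescence intensity of OMFP turnover product. Read-out: percent inhibition versus substrate-only and uninhibited controls. Benchmarks: no-enzyme low control, uninhibited high control.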
Scp1 inh = blocks human Scp-1 phosphatase activity. Q9GZU7. Recombinant Scp1, phosphopeptide, malachite green phosphate absorbance. inhibition, % at 20 µM. 340,000 compounds, 0.88% hits;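 active means inhibition above about 50% at 20 µM, limit read from the data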
Target sequence (Q9GZU7 76-261 limits assumed): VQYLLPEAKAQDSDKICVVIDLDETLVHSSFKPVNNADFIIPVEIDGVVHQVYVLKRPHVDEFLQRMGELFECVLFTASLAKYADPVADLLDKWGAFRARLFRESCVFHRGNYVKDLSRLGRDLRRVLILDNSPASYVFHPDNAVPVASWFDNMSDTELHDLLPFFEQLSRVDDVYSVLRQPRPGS
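Test system: SCP-1 phosphatase catalytic domain, residues 76-261; measured by: colorimetric phosphate reagent with accelerator and stabiliser, absorbance at 630 nm; timing: enzyme reaction 45 min at room temperature, colour 5 min, stabilisation 30 min; also added: Phosphorylated 17-residue peptide substrate; compound dosing: one concentration, 20 µM, with 1.0% DMSO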
STEP block = STEP (human) phosphatase inhibition; 360,000 compounds, 0.25% hits; recombinant STEP, OMFP fluorogenic substrate, fluorescence; P54829; inhibition, % at 20 µM;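 active means inhibition at 20 µM, scaled per plate between control wells, above about 37%, limit read from the data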
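Assay system: isolated STEP enzyme. Buffer or medium: pH 6.0 Bis-Tris with DTT and Tween 20. Also added: fluorogenic phosphatase substrate OMFP at 25 µM final. Dosing: 20 µM, 1% DMSO. Timing: 20 min reaction, room temperature, in the dark. Measured by: fluorescence intensity, excitation 480 nm, emission 540 nm. Evaluation: normalized % inhibition.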
rCAG binder = r(CAG) repeat RNA binding; TO-PRO-1 dye displacement fluorescence; inhibition, % at 3 µM; 370,000 compounds, 1.3% hits; AID 651821;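 active means inhibition above the plate cutoff, the mean of all test compounds on that plate plus 3 SD, cut at about 35% in these data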;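 further: higher means more dye released from RNA so lower well fluorescence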
rCAG binder conf = r(CAG) RNA repeat binding, confirmation; inhibition, % at 3 µM; 4,300 compounds, 70% hits; TO-PRO-1 dye displacement fluorescence; shares compounds with rCAG binder;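 active means inhibition above a per-plate cutoff, the mean inhibition of sample wells plus 3 SD, cut at about 35% in these data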;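 further: loss of TO-PRO-1 fluorescence as compound displaces dye from 1x1 AA loop RNA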
DNA CAG counter = counter-screen for rCAG RNA binders: DNA CAG dye complex inhibitors | d(CAG) DNA oligo TO-PRO-1 dye displacement, fluorescence | shares compounds with rCAG binder | 4,300 compounds, 94% hits | AID 652068 | inhibition, % at 3 µM;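 active means inhibition above its plate's cutoff, the mean test-well inhibition plus 3 SD, cut at about 4.8% in these data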;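 further: hits displace the dye from DNA and so lower well fluorescence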
A number is an active result; . = inactive; / = no result shown.

SMILES	NadD block	LMPTP inh	Scp1 inh	STEP block	rCAG binder	rCAG binder conf	DNA CAG counter
CCn1c(=O)n(CC(=O)N2CCN(c3ccc(F)cc3)CC2)c(=O)c2ccccc21	/	/	/	/	.	/	/
COc1ccc(-c2cc(=O)oc3cc(OC(C)C(=O)NC(Cc4c[nH]c5ccc(O)cc45)C(=O)O)ccc23)cc1 (centres undefined)	.	.	.	.	43.7	43.0	12.8
Cc1cccc(CCNC(=O)Cn2ncc3c2-c2cc(C)ccc2OC3)c1	/	/	/	/	.	/	/
CCCn1c(C2CCCN2c2nc(C)cs2)nc2cc(Cl)c(Cl)cc21 (centres undefined)	.	.	.	.	.	/	/
Cc1ccc(NC(=O)CN2C(=O)S/C(=C\c3cc(C)n(-c4ccc(C(=O)O)cc4)c3C)C2=O)cc1	.	.	.	.	68	85	48
CC(C)N(Cc1c(O)ccc2c(=O)c(-c3ccc(Cl)cc3)coc12)C(C)C	.	.	.	.	42	.	10
COc1cccc(NC(=O)CSc2nc3c(oc4ccccc43)c(=O)[nH]2)c1	.	.	.	.	54	45	15
CC(C)C(N)c1csc(NC(=O)Nc2cccc(Cl)c2)n1 (centres undefined)	.	.	/	.	44	51	8.4
O=C(O)c1oc2ccccc2c1CSc1ccc(Cl)cc1	.	.	.	.	40	.	.
CCOC(=O)c1sc(NC(=O)Nc2ccc(F)cc2)nc1C	.	.	.	.	47.1	.	23.1
N#Cc1c(-c2ccccc2)c(C#N)c2nc3ccccc3n2c1N	.	.	.	.	.	/	/
COc1ccc2nc(NNC(=O)c3cc(=O)c4ccccc4o3)sc2c1	.	.	.	.	36	55	19
CCc1ccc(OCC(=O)Nc2nnc(-c3ccco3)s2)cc1	.	.	.	.	52	.	.
Cc1nnc(SC(C(=O)Nc2ccc(Cl)c([N+](=O)[O-])c2)c2ccccc2)[nH]c1=O (centres undefined)	.	.	.	.	61	40	12
O=C(CCN1C(=O)S/C(=C\c2ccc(F)cc2)C1=O)Nc1ccc(C(=O)O)c(O)c1	.	.	.	.	68	43	11
O=C(O)c1ccc(NC2=C/C(=N/S(=O)(=O)c3ccccc3)c3ccccc3C2=O)cc1	.	.	.	.	61	38	11
O=C(CN1C(=O)S/C(=C/C=C/c2ccccc2)C1=O)Nc1ccc(C(=O)O)cc1	.	.	.	.	65	45	15
CN1C2CCC1CC(NC(=O)c1cc(S(=O)(=O)N(C)C)c(Cl)cc1Cl)C2 (centres undefined)	.	.	.	.	.	/	/
O=S(=O)(CC1NCc2cc(F)ccc21)NC1CCCC1 (centres undefined)	/	/	/	/	.	/	/
N#Cc1cccc(NC(=O)CSc2n[nH]c(=O)[nH]c2=O)c1	.	.	.	.	.	/	/
CC1(C(=O)NS(=O)(=O)c2ccc3c(c2)CCO3)CCN1C(=O)c1ccccc1CCc1ccccc1 (centres undefined)	.	.	/	.	42.4	42.3	10.9
Cc1cc(C)c(S(=O)(=O)/N=C2\C=C(Nc3ccc(C(=O)O)cc3)C(=O)c3ccccc32)c(C)c1	31	.	.	.	85	81	50
COc1ccccc1NS(=O)(=O)c1ccc(NC(=O)c2[nH]nc(OC)c2[N+](=O)[O-])cc1	.	.	.	.	46.7	.	7.2
O=C(C1CCCN1S(=O)(=O)c1ccc(Br)s1)N1CCN(c2ccccc2)CC1 (centres undefined)	/	/	/	/	.	/	/
O=C(/C=C/c1ccc(NC(=O)c2ccccc2-c2ccccc2C(=O)O)cc1)c1ccccc1	.	.	.	.	68	66	24
SMILES	NadD block	LMPTP inh	Scp1 inh	STEP block	rCAG binder	rCAG binder conf	DNA CAG counter
CC1=C/C(=C(\c2cc(C)c(O)c(Br)c2)c2ccccc2S(=O)(=O)O)C=C(Br)C1=O	.	.	.	.	49.3	.	9.3
C=CCCC(=O)Nc1nc(C)c(-c2csc(Nc3ccc(Cl)cc3Cl)n2)s1	.	.	.	.	36	.	13
O=C(NN1C(=O)/C(=C/c2ccc(O)cc2)SC1=S)c1cccc(O)c1	.	.	.	.	.	/	/
CCOC(=O)[C@@]12CCC3=C1N(CCC3)C(=O)[C@H](CC(=O)NCc1cccc(C(F)(F)F)c1)C2	/	/	/	/	.	/	/
Cc1cc2c(cc1C)[n+](C)cn2CC(O)COCc1ccccc1 (centres undefined)	.	.	.	.	.	/	/
CCCCN1CN2Cc3ccc(C)cc3C2CS1(=O)=O (centres undefined)	/	/	/	/	.	/	/
COc1ccc(NC(=S)NNc2ccc(S(=O)(=O)Nc3ccccc3C(=O)O)cc2[N+](=O)[O-])cc1	.	.	.	.	97	88	61
COC(=O)[C@H](C(C)C)N1Cc2nnn(Cc3ccc(C)cc3)c2-c2cc(F)ccc2S1(=O)=O	/	/	/	/	.	/	/
S=c1[nH]nc(COc2ccccc2)n1/N=C/c1ccc(Cl)cc1	.	.	.	.	44	.	7.4
COC(=O)c1cc(=O)nc(NN=Cc2ccccc2)s1	/	/	/	/	.	/	/
O=C1OC(/C=C/c2ccccc2)=NC/1=C\c1cccnc1	.	.	.	.	.	/	/
COC(=O)[C@H](C(C)C)N(Cc1cn(Cc2ccccc2)nn1)S(=O)(=O)c1ccc(F)cc1Br	/	/	/	/	.	/	/
CCC1CCCCN1C(=O)c1cccc(S(=O)(=O)Nc2cc(C(F)(F)F)ccc2Cl)c1 (centres undefined)	.	.	.	.	36.5	56.0	16.2
Cc1cc(Cl)cc2c(N=Nc3ccccc3C(=O)O)c(O)[nH]c12	.	.	.	.	39.3	92.0	75.6
CCOc1ccc(-n2c(SCC(=O)Nc3cccc4ccccc34)nnc2-c2ccco2)cc1	/	/	/	/	.	/	/
Cc1ccc(-c2nc(C3CCCN(S(=O)(=O)c4ccc(C)c(C)c4)C3)no2)cc1 (centres undefined)	/	/	/	/	.	/	/
